Experimental data: paper PMC9274295 (International Journal of Nanomedicine, 2022)
Like-named read-outs stand apart in the source and are kept apart here. Values belong to the molecule of their own block, whether it stands above or below them.

Experiments:
[1] = system: SKOV-3 tumor; assay: In vivo targeting; conditions: 0.11 µg DiR/g i.v., 1-24 h, tumor-bearing NU/NU mice
Procedure, shortened: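 Tumors made by injecting 1.0×10⁷ SKOV-3 cells/100 µL into the right lower abdomen of female NU/NU mice aged 5–6 weeks. At about 400 mm³, mice were randomised to free DiR or DiR-labelled liposomes, given by tail vein. Mice were anaesthetised with 4.0% chloral hydrate and imaged at 1, 2, 6, 12 and 24 h. They were then killed for ex vivo imaging and quantification of the tumor, heart, liver, spleen, lungs and kidneys.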

[2] = system: SKOV-3 cells; assay: Combination index of PTX and CBP; format: cell-based, Human; conditions: read-out: IC50 of a single drug
Procedure, shortened: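 SKOV-3 cells cultured in McCoy's 5A with 10% FBS and penicillin-streptomycin at 37°C, 5% CO2. Seeded at 5.0×10³ cells/well and left overnight. Exposed for 48 h to each drug alone and to mixtures at various ratios, with the mixtures' final PTX at 0.2–50.0 μM. CCK-8 added for 2 h, then absorbance read at 450 nm. Data given as mean ± SD, n = 3.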

SMILES: CCCCCCCCCCCCCCCCCCN1/C(=C/C=C/C=C/C=C/C2=[N+](CCCCCCCCCCCCCCCCCC)c3ccccc3C2(C)C)C(C)(C)c2ccccc21.[I-] [DiR]
Enrichment in the tumor site [1]: not enriched in the tumor site

IC50 ([2]; Homo sapiens, SK-OV-3, 48 h): 3.89 µM
SMILES: CC(=O)O[C@H]1C(=O)[C@@]2(C)[C@H]([C@H](OC(=O)c3ccccc3)[C@]3(O)C[C@H](OC(=O)[C@H](O)[C@@H](NC(=O)c4ccccc4)c4ccccc4)C(C)=C1C3(C)C)[C@]1(OC(C)=O)CO[C@@H]1C[C@@H]2O [PTX, Paclitaxel]

SMILES: N.N.O=C([O-])C1(C(=O)[O-])CCC1.[Pt+2] [CBP, carboplatin]
IC50 ([2]; single drug, SKOV-3 cells, 48 h, CCK-8): 19.2 µM
